Experimental data reported in the RNAGym collection of RNA variant scans (doi:10.1126/science.aae0568).
This sample holds only a part of the variants without activity.

B1: tRNA (parent)
chain: GUUCCGUUGGCGUAAUGGUAACGCGUCUCCCUCCUAAGGAGAAGACUGCGGGUUCGAGUCCCGUACGGAACG

Variants of: B1
Assay: yeast fitness relative to wild type (ratio to wild type); higher = fitter; tRNA-Arg(CCU), competitive growth, 37 C, YPD
Procedure, shortened: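 Start and end populations of a pooled competition were compared by 100-nucleotide paired-end sequencing of gene amplicons. The Saccharomyces cerevisiae strains carried tRNA-Arg(CCU) gene variants at the native genomic locus, synthesised with a 3% per-site mutation rate at 69 sites, and competed in YPD at 37°C for 24 hours in six parallel replicates. Darwinian fitness relative to wild type was based on the change in genotype frequencies. Genotypes required ≥ 100 starting reads, and estimates < 0.5 were set to 0.5.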

Variant | yeast fitness
G17C A20G G51A | ≤ 0.5
G17C A20G U53G A70U | ≤ 0.5
G17C A20U A42U | 0.604
G17C A20U C33G | ≤ 0.5
G17C A21C C34G A37U A42U A57G | ≤ 0.5
G17C A21C C34G A37U U47C G68C | ≤ 0.5
G17C A21C U26A | ≤ 0.5
G17C A21G C27U C33G A42U A57G | ≤ 0.5
G17C A21G C27U C33G A42U G48A A57G | ≤ 0.5
G17C A21G C33A C49U | ≤ 0.5
G17C A21U | 0.559
G17C A21U A57U | 0.564
G17C A21U C33G | ≤ 0.5
G17C A21U C33G G38A G52A | ≤ 0.5
G17C A36U G44C | ≤ 0.5
G17C A36U G48C U54C C60A U64G | ≤ 0.5
G17C A37C A40C C61U | ≤ 0.5
G17C A37C A45U | 0.659
G17C A40G A42U C62U | ≤ 0.5
G17C A40U C66G | ≤ 0.5
G17C A42C C60A | ≤ 0.5

Variant | yeast fitness
G17C A42G | 0.528
G17C A42G C55U | ≤ 0.5
G17C A42U | 0.703
G17C A42U A70G | 0.653
G17C A42U C62U | 0.645
G17C A42U G44C A45U G58A | ≤ 0.5
G17C A43C | 0.734
G17C A43U C62U | 0.632
G17C A43U G56A A70U | ≤ 0.5
G17C A45C G48A U59A | 0.622
G17C A45C G48A U59A A70C | ≤ 0.5
G17C A45G | 0.546
G17C A57U | 0.52
G17C A65C | 0.67
G17C A65U | 0.649
G17C C22A C24G U28C C33A | ≤ 0.5
G17C C22A C31G C55G | ≤ 0.5
G17C C22A U28C C66G G67C | ≤ 0.5
G17C C22G A36C G39A A42G G63C | 0.842
G17C C22G A42G C46A | ≤ 0.5
G17C C22G A65G | 0.6

Variant | yeast fitness
G17C C22G C24A | ≤ 0.5
G17C C22G C29A C46U A65C | ≤ 0.5
G17C C22G C30U G41C C46U A65U | ≤ 0.5
G17C C22G U26A A43G C61U A65U | ≤ 0.5
G17C C22G U26C U47A C66U | ≤ 0.5
G17C C22U C29G G51C | ≤ 0.5
G17C C22U U26C C46A G63A | ≤ 0.5
G17C C22U U32C A40U A65G | ≤ 0.5
G17C C22U U32C A40U C66U | ≤ 0.5
G17C C22U U32C C46U | ≤ 0.5
G17C C24A A69C | 0.553
G17C C24A U32C U47A G67C | ≤ 0.5
G17C C24A U47A G67C | 0.569
G17C C24G C30U G50C | ≤ 0.5
G17C C24G C34U C66U | 0.548
G17C C24G C46G | 0.519
G17C C24G C46G C66U | ≤ 0.5
G17C C24G C46G U59C | ≤ 0.5
G17C C24G G38C | ≤ 0.5
G17C C24G G48C | ≤ 0.5
G17C C24G U28A C30U A65U A69C | 0.571

Variant | yeast fitness
G17C C24G U28A C30U G38U A65U A69C | ≤ 0.5
G17C C24G U28A C30U G52A | ≤ 0.5
G17C C27A | 0.674
G17C C27A C61G | ≤ 0.5
G17C C27A U32C C61A C66U | ≤ 0.5
G17C C27G | 0.558
G17C C27U | 0.617
G17C C27U A36G | 0.714
G17C C27U A37G A65G | ≤ 0.5
G17C C27U A65G | 0.598
G17C C27U U64C | ≤ 0.5
G17C C29A | 0.544
G17C C29A C46U | 0.867
G17C C29G G39A A70U | ≤ 0.5
G17C C29G U32G G38A U53C | ≤ 0.5
G17C C29U A37C G67A | 0.575
G17C C29U A70U | ≤ 0.5
G17C C29U U32A C46U | ≤ 0.5
G17C C29U U32A C46U C60A C66G | ≤ 0.5
G17C C29U U53A C66A | ≤ 0.5
